Test results reported in ChEMBL document CHEMBL1149392, “PTP-1B inhibitors: cyclopenta[d][1,2]-oxazine derivatives” (Bioorg Med Chem Lett, 2006).

What was measured:
[1] = target: T1, Tyrosine-protein phosphatase non-receptor type 1 (Homo sapiens, UniProt P18031); test: Inhibitory activity against recombinant human PTP1B
T1 sequence (P18031 whole entry): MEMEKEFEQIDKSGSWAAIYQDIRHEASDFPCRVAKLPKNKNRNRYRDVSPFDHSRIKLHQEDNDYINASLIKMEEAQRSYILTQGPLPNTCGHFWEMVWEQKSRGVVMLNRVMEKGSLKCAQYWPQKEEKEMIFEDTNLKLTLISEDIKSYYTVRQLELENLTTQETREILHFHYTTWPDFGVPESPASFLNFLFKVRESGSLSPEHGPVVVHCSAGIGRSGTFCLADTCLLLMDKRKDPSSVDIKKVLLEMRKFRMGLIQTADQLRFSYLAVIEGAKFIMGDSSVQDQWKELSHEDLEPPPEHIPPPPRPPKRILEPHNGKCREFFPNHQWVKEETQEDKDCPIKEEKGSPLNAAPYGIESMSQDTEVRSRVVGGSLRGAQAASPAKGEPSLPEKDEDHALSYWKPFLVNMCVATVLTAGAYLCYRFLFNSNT
How it was run: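 Recombinant human PTP-1B (0.1 μg) incubated with 20 μM fluorescein diphosphate and compound in 30 mM Tris, 75 mM NaCl, 0.67 mM EDTA, 1 mM DTT, pH 8.0, for 1 h at room temperature. Product fluorescein monophosphate read by fluorescence (ex 485 nm, em 538 nm). IC50 reported.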

[2] = target: T2, Tyrosine-protein phosphatase non-receptor type 1 (Homo sapiens) (UniProt P18031); test: Inhibitory activity against recombinant human PTP1B at 10 uM
T2 sequence (whole entry): T1 sequence (P18031 whole entry)

[3] = target: Tyrosine-protein phosphatase YopH (Yersinia enterocolitica, UniProt P15273); test: Inhibitory activity against YOP protein tyrosine phosphatase
Chain of Tyrosine-protein phosphatase YopH (P15273 whole entry): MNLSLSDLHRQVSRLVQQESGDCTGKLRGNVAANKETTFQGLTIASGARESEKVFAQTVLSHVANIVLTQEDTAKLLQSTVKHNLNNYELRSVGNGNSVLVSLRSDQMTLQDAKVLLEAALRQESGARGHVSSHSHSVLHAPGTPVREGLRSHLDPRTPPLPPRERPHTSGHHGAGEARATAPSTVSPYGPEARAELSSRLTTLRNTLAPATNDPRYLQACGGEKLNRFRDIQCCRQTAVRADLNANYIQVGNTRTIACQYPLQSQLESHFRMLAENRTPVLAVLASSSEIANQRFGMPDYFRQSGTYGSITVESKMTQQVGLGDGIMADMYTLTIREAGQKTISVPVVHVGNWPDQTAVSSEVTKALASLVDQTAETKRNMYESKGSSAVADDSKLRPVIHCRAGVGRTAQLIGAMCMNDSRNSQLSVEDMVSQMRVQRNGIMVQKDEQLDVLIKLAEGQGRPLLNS
How it was run: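 Counter-screen against Yop phosphatase within a nine-phosphatase selectivity panel. Fluorescein diphosphate substrate at 20 μM, the same level as in the PTP-1B assay. Potency is reported as IC50 (μM).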

[4] = target: Serine/threonine-protein phosphatase PP1-gamma catalytic subunit (Homo sapiens, UniProt P36873); test: Inhibitory activity against Protein phosphatase 1
Chain of Serine/threonine-protein phosphatase PP1-gamma catalytic subunit (P36873 whole entry): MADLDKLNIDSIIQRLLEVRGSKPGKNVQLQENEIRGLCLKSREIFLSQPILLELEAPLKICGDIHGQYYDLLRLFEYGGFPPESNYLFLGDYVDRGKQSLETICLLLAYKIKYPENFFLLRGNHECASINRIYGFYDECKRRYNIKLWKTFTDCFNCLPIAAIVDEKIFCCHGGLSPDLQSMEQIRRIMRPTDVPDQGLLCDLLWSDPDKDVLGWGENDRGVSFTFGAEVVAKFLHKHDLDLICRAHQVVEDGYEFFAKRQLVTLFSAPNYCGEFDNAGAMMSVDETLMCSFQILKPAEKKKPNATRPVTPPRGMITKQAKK
How it was run: (§1)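 Selectivity panel of nine phosphatases, each assayed with fluorescein diphosphate at the same concentration as in the PTP-1B assay (20 μM). IC50 values (μM) reported.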

[5] = target: T3, Receptor-type tyrosine-protein phosphatase C (Homo sapiens, UniProt P08575); test: Inhibitory activity against CD45 phosphatase; how it was run: as §1
T3 sequence (P08575 whole entry): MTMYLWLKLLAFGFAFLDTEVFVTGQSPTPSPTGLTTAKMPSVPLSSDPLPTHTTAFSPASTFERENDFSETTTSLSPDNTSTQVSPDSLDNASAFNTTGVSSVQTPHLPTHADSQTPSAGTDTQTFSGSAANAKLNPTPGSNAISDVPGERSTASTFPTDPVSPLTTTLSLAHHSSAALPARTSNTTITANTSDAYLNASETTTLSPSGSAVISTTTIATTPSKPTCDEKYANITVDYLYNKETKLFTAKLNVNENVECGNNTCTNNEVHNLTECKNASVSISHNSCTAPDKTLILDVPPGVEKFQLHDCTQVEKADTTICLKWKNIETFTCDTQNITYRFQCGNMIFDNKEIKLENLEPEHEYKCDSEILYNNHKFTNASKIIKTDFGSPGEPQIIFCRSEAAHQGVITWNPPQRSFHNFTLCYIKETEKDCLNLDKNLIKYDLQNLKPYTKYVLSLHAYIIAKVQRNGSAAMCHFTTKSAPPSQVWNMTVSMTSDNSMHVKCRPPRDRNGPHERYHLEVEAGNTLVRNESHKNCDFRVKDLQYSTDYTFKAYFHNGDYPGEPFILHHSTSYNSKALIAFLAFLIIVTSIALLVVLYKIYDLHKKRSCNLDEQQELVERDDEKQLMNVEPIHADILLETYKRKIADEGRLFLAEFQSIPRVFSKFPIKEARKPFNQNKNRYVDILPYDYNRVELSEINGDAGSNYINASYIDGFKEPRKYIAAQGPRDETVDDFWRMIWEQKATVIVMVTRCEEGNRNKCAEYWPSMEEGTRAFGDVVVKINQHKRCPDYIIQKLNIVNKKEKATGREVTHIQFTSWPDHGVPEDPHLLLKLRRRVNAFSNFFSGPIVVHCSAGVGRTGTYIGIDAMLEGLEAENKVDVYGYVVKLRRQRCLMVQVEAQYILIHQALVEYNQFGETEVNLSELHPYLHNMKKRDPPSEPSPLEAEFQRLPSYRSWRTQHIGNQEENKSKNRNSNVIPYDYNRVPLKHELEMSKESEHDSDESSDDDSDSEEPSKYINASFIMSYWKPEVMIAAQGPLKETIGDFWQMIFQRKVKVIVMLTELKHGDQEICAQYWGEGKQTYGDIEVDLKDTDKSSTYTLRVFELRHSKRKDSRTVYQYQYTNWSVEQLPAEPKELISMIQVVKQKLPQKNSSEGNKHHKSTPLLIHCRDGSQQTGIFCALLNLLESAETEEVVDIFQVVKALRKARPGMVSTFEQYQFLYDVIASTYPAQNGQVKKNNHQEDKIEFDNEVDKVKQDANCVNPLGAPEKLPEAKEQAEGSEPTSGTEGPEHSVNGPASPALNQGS

[6] = target: Receptor-type tyrosine-protein phosphatase F (Homo sapiens, UniProt P10586); test: Inhibitory activity against LAR protein tyrosine phosphatase; how it was run: as §1
Chain of Receptor-type tyrosine-protein phosphatase F (P10586 whole entry): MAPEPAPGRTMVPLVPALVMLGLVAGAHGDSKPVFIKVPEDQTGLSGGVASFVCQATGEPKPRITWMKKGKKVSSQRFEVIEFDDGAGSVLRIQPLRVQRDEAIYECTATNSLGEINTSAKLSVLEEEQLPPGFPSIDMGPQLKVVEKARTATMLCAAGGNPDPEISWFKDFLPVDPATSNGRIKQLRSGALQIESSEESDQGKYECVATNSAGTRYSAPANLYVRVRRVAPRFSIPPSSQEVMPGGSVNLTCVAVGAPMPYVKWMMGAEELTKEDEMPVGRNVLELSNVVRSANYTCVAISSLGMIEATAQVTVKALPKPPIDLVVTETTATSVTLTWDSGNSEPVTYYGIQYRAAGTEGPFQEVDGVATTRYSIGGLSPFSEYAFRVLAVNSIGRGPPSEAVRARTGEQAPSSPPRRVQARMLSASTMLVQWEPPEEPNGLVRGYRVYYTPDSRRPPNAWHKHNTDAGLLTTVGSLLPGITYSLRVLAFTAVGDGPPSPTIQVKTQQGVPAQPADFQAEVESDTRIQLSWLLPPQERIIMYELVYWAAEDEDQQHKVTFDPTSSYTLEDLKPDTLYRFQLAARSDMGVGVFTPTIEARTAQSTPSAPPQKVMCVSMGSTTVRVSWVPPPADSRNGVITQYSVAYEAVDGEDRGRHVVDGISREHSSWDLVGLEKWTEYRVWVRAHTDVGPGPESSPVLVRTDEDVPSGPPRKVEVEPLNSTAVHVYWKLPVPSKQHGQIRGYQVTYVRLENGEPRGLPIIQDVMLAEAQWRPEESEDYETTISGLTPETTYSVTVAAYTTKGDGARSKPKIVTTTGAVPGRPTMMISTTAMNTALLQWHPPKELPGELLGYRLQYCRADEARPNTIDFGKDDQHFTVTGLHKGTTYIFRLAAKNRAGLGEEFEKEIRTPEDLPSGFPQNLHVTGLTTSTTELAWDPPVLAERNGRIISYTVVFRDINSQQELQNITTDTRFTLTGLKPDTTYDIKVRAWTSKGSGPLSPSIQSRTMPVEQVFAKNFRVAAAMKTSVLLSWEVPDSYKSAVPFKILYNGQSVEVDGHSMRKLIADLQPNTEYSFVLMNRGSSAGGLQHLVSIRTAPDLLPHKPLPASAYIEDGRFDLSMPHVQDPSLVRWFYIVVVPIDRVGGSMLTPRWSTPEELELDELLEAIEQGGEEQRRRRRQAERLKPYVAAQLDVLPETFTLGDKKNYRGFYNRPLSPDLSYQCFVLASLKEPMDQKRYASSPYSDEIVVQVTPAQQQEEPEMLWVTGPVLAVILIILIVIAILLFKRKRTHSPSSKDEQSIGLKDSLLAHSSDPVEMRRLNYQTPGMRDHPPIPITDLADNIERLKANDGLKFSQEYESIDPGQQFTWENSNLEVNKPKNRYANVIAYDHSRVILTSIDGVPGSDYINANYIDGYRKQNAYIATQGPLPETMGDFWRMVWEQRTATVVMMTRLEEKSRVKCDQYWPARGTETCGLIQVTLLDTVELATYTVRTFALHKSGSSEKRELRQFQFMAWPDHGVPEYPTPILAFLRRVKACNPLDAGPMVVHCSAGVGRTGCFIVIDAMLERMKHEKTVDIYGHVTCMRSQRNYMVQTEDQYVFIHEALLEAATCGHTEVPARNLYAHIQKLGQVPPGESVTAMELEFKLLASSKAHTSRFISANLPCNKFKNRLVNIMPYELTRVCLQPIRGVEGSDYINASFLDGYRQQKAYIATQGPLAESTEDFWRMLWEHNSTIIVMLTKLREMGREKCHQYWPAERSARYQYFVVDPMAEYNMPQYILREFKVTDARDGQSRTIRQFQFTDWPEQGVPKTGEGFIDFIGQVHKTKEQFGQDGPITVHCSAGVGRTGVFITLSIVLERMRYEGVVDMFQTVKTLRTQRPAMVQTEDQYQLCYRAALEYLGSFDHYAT

[7] = target: T4, M-phase inducer phosphatase 1 (Homo sapiens, UniProt P30304); test: Inhibitory activity against cdc25A phosphatase; how it was run: as §1
T4 sequence (P30304 whole entry): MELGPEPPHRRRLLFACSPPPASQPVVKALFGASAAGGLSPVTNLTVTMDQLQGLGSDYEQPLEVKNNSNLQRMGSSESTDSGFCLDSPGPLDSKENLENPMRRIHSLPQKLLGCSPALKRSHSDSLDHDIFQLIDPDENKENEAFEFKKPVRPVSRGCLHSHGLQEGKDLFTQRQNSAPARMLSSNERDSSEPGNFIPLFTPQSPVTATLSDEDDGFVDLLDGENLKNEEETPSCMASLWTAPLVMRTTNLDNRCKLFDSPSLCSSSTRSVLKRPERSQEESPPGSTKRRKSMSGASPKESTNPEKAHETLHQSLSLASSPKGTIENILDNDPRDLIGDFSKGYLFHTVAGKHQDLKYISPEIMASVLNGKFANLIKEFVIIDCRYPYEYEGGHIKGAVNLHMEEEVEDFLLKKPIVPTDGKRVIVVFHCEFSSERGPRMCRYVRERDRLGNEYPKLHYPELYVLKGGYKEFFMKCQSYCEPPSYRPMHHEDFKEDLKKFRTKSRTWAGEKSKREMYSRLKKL

Compound | IC50 [1] [nM] | inhibition [2] [%] | IC50 [3] [nM] | IC50 [4] [nM] | IC50 [5] [nM] | IC50 [6] [nM] | IC50 [7] [nM]
COc1ccc(C(=O)c2ccc3c(-c4ccc(OCC(=O)O)cc4)nocc2-3)cc1 | 800 | 81.5 | 5710 | 35200 | 28800 | 61700 | 73300
CCCCCCCCCCCCCCc1ccc(C(=O)c2ccc3c(-c4ccc(OCC(=O)O)cc4)nocc2-3)cc1 | 140 | 101 | 550 | 220 | 150 | 690 | 1330
NCc1ccc(C(=O)c2ccc3c(-c4ccc(OCC(=O)O)cc4)nocc2-3)cc1 | 2160 | 97.2 | 1190 | 1300 | 1230 | > 10000 | 10000
